# Assay outcomes as filed in PubChem.
# A selection: hits, their analogues and other compounds. The true share with any hit is near 2.9%.
# Hck-Nef inh: inhibitors of Nef-activated human Hck kinase, primary screen, biochemical, Z-Lyte FRET, 384-well, Hck-YEEI. Tyrosine-protein kinase HCK (Homo sapiens), P08631. Recombinant Hck-YEEI plus Nef, Z-Lyte FRET kinase assay. inhibition, % at 20 µM. actives 0.68% (n = 220,000). AID 463187, 2010;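 active means Hck-Nef kinase inhibition above about 50%, limit read from the data; inactive means inhibition below that limit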;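 further: 0% = DMSO with Hck plus Nef and 100% = Hck alone without Nef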
# Target sequence (P08631 whole entry, looked up): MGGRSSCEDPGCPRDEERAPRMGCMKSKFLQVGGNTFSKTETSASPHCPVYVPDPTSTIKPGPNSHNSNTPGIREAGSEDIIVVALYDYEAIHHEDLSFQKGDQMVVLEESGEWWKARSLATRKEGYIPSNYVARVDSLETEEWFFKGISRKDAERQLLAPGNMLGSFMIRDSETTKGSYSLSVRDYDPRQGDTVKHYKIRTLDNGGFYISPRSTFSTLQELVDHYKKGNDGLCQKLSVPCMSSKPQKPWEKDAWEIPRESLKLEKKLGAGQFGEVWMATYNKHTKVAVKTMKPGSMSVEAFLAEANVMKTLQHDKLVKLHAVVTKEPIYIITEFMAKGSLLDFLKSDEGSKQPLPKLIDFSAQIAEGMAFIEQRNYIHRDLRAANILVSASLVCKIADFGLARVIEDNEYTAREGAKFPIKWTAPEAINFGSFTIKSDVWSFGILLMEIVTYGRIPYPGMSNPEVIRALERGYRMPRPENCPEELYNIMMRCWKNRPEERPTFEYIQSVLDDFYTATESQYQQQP
# RanGTP-Impb inh: inhibitors of RanGTP-importin-beta interaction, primary screen, biochemical, FRET, CFP-Ran, YFP-importin-beta, homogeneous; Ran GTPase (GTP-bound) - importin-beta complex; cell-free CFP-Ran/YFP-importin-beta FRET ratio; inhibition, % (no concentration beside the values); actives 1.1% (n = 300,000);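 active means more than half of the replicate wells show a fall in the fluorescence ratio signal beyond about 16%, limit read from the data, passing the limit was not always enough; inconclusive means exactly half of the replicate wells pass the set limit; inactive means fewer than half of replicates pass the limit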;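 further: 0% = DMSO wells and 100% = Ran loaded with GDP instead of GTP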
# RBBP9 inh: human RBBP9 inhibitors, primary screen, biochemical, fluorescence polarization, FP-Rh probe, HTS; Serine hydrolase RBBP9 (Homo sapiens), O75884; recombinant RBBP9; inhibition, % at 7.94 µM; actives 0.2% (n = 220,000); AID 1515, 2009;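 active means inhibition above the campaign mean of all tested compounds plus 3 SD, cut at about 14% in these data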;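 further: plate controls were DMSO wells with RBBP9 for no effect and wells lacking RBBP9 protein for full effect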
#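 system = RBBP9 protein | input = RBBP9 at 2.5 µM in dispensed solution, before mixing | measured by = fluorescence polarization (mP), excitation 525 nm, emission 598 nm | incubation = enzyme-compound preincubation 30 min, then probe labeling 45 min, 25 °C | buffer or medium = Tris-NaCl-Pluronic buffer, pH 8.0 | compound = single dose 7.94 µM | also added = FP-Rh probe, 375 nM dispensing solution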
# Runt-SMMHC FRET: inhibitors of RUNX1 Runt–CBFb-SMMHC binding, primary screen, biochemical, FRET, Cerulean-Runt, Venus-CBFb-SMMHC, uHTS. Cerulean-Runt/Venus-CBFb-SMMHC FRET ratio 530/480, 1 h. inhibition, % at 20 µM. actives 0.74% (n = 220,000). AID 1434, 2008;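 active means mean inhibition across duplicate retests at 20 µM reaching about 50%, limit read from the data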;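 further: 0% = DMSO wells and 100% = wells with excess untagged CBFb-SMMHC; inhibitors lower the FRET ratio by blocking Runt binding to CBFb-SMMHC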
# M18AAP inhibitor: PfM18AAP inhibitors, malaria aminopeptidase, primary screen, biochemical, QFRET, recombinant enzyme; H-Glu-NHMec fluorogenic cleavage; inhibition, % at 7.35 µM; actives 1.2% (n = 290,000); AID 1822, 2009;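 active means inhibition above the campaign mean inhibition over all tested compounds plus 3 SD, cut at about 28% in these data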;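 further: 0% = plate median of test compound wells and 100% = 2 mM ZnCl2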
# Runt-CBFb FRET: inhibitors of RUNX1 Runt–CBFb binding, primary screen, biochemical, FRET, Cerulean-Runt, Venus-CBFb, uHTS; actives 0.46% (n = 220,000); Cerulean-Runt/Venus-CBFb FRET ratio 530/480, 1 h; Runt-related transcription factor 1 (Homo sapiens) + Core-binding factor subunit beta …; inhibition, % at 20 µM;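 active means inhibition over about 50% at 20 µM in the single-dose screen, limit read from the data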;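 further: 0% = DMSO wells and 100% = excess unlabeled CBFb competitor control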
#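 Measured by: fluorescence energy transfer, 422 nm excitation, 530/480 nm emission; Assay system: Cerulean-Runt domain; Medium: Tris pH 7.5 buffer with BSA; Measure: loss of energy transfer signal; Controls: 5 µM unlabeled CBFb as full-inhibition high control; Incubation: protein complex preformed 1 h, compound exposure 1 h, room temperature, dark.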
# Numbers without * were called inactive; u = inconclusive; x = no result given; + = active, no number.
SMILES,Hck-Nef inh,RanGTP-Impb inh,RBBP9 inh,Runt-SMMHC FRET,M18AAP inhibitor,Runt-CBFb FRET
C=CCn1c(COc2ccccc2)nc2ccccc21,x,2,x,x,-11,x
CSc1sccc1/C=C(/C#N)C(=O)c1ccco1,x,-3,x,x,31*,x
Cc1cccn2c(=O)c3cc(C(=O)NCc4ccc(F)cc4)c(=N)n(CC4CCCO4)c3nc12 (stereo unspecified),x,185*,x,x,-1,x
CCN(CC)c1ccc(/C=C(\C#N)C(=O)NCc2ccccc2)cc1,5,109*,-4,59*,-3,79*
Clc1ccccc1C1=CC(c2ccco2)n2ncnc2N1 (stereo unspecified),16,43*,-14,81,-1,10
Cc1ccnc(NC(=O)c2ccc(Cl)c(NC(=O)CCc3ccccc3)c2)c1,4,24*,-4,-2,-8,0
Clc1cccc(CNCCCSc2ncccn2)c1,x,-6,x,x,2,x
CCn1c(C)c(C(C)=O)c(N2CCN(c3ccccc3)CC2)nc1=S,2,19*,14,11,15,-62
CCc1ccc2oc(C(=O)NC3CCS(=O)(=O)C3)cc(=O)c2c1 (stereo unspecified),x,2,x,x,1,x
Cc1ccc(C(=O)Cn2nnc3ccccc32)cc1[N+](=O)[O-],21,1,-7,3,-8,1
O=C1OC(/C(=C\Nc2ccc(F)cc2F)[N+](=O)[O-])c2ccccc21 (stereo unspecified),2,2,-4,8,47*,13
CCN1CCN(C(=O)c2ccccc2Nc2ccc(SC(F)F)cc2)CC1,25,u,3,-2,1,-4
COc1cc(C(=O)NCCC(=O)N2CCC3(CC2)NCCc2[nH]cnc23)cc(OC)c1OC,x,-1,x,x,7,x
CC(=O)c1cn(CC(=O)Nc2ccccc2F)c2ccccc12,x,-1,x,x,-6,x
CSc1cc(C)c(OCC(=O)Nc2c(C)nn(C)c2C)c(C)c1,x,1,x,x,-2,x
COc1cc(C2C3=C(CCCC3=O)Nc3ccc4ncccc4c32)ccc1O (stereo unspecified),-15,-2,-5,2,6,4
O=C(CSc1ncnc2c1cnn2-c1cccc(Cl)c1)NCC1CCCO1 (stereo unspecified),x,0,x,x,-12,x
CC(C)n1c(=S)[nH]c2scc(-c3cccs3)c2c1=O,98*,u,-9,-12,7,8
COc1ccc(N=c2oc3cc(O)ccc3cc2C(=O)NCC2CCCO2)c(OC)c1 (stereo unspecified),22,176*,8,41,-2,11
C=CCn1c(=N)c(C#N)cc2c(=O)n3ccccc3nc21,37,+,-7,75*,0,-1
CC(C)CC(=O)NC(=S)Nc1ccc(S(=O)(=O)NC(C)(C)C)cc1,5,3,-8,4,-4,-2
CN1CC=C2C(C#N)=C(N)C(C#N)(C#N)C(Cc3ccccc3)C2C1 (stereo unspecified),13,100*,-2,78*,7,110*
O=C(Cc1nc2ccccc2[nH]1)NCc1ccco1,0,35*,3,10,4,12
CCOc1ccc(N=c2oc3cc(O)ccc3cc2C(=O)NCC2CCCO2)cc1 (stereo unspecified),35,184*,-14,106*,4,121*
CCn1c(C)c(C(C)=O)c(N2CCC(C(N)=O)CC2)nc1=S,0,3,-7,-2,-2,0
SMILES,Hck-Nef inh,RanGTP-Impb inh,RBBP9 inh,Runt-SMMHC FRET,M18AAP inhibitor,Runt-CBFb FRET
NS(=O)(=O)c1ccc(N/N=C/c2ccccn2)c([N+](=O)[O-])c1,18,1,1,0,-9,0
Cc1ccc(S(=O)(=O)NCCC(=O)OCC(=O)N2CCCC2=O)cc1C,x,0,x,x,x,x
CCOC(=O)c1cc2c(=O)n3ccccc3nc2n(CCCOC)c1=NC(C)=O,173*,x,-3,-19,10,56*
CCOC(=O)N1CCN(C(=O)c2ccc3c(c2)N(Cc2cccc(Cl)c2)C(=O)c2ccccc2S3=O)CC1 (stereo unspecified),x,2,x,x,-12,x
Cc1cccc(C)c1Nc1ncnc2ccccc12,x,4,x,x,1,x
CCOC(=O)c1sc(NC(=O)c2cc(-c3ccc(C)cc3)nc3ccccc23)c(C#N)c1C,3,4,-9,-25,2,6
COc1ccccc1N1CCN(/N=C/c2ccc(O)c(O)c2)CC1,27,-2,4,27,63*,42
CSC(=S)N/N=C/c1ccc(N(C)C)cc1,18,1,-6,52*,8,18
CN1CCCC1CCNc1ccc2c(=O)c3ccccc3oc2c1 (stereo unspecified),x,49*,x,x,11,x
CC(C)CCn1cnc2c(oc3nc4c(cc32)CCCC4)c1=O,9,1,-2,0,-4,-1
COc1ccc([N+](=O)[O-])cc1NC(=O)C(C)OC(=O)Cn1[nH]c(=O)c2ccccc2c1=O (stereo unspecified),x,-2,x,x,x,x
CCCCN(CCCC)C(=O)c1sc2nc(N3CCOCC3)c3c(c2c1N)CCCC3,13,1,0,0,32*,21
COc1cccc(C=Nc2ccccc2C(=O)Nc2nccs2)c1OC,6,10,-2,52*,-3,24
Cc1cccn2c(=O)c(/C=C(\C#N)C(=O)NCc3ccco3)c(N3CCCCC3)nc12,3,2,-2,60*,-15,65*
N#C/C(=C(/O)COC(=O)c1ccc(Cl)c(S(=O)(=O)N2CCOCC2)c1)c1nc2ccccc2[nH]1,5,3,1,6,9,3
CCOc1ccc(CCNC(=O)CCS(=O)(=O)c2ccc(Cl)cc2)cc1OCC,x,-1,x,x,3,x
COc1cccc(C(=O)Nc2cc(C(=O)NCCc3ccccc3)ccc2Cl)c1,3,6,-8,7,5,3
COc1ccccc1C(=O)Nc1ccc(-c2nnc(SCC(=O)O)n2C)cc1,2,20*,-11,-5,6,2
